The results in this text go back to ChEMBL document CHEMBL3259611, “Suppression of inflammatory responses by handelin, a guaianolide dimer from Chrysanthemum boreale, via downregulation of NF-κB signaling and pro-inflammatory cytokine production” (J Nat Prod, 2014).

The test system of data set [1] is Mus musculus. Put plainly: Antiinflammatory activity in ICR mouse ear edema model assessed as inhibition of TPA-induced iNOS protein expression in ear tissue at 10 to 20 mg/kg, po administered 30 mins prior to TPA challenge measured after 4 hrs by Western blotting analysis relative to vehicle-treated control. The data set is classed as functional, organism-based. A digest of the protocol:
(§1)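 ICR mice (male, 18−20 g, 5 weeks old) dosed orally 30 min before TPA (1.0 μg in 20 μL acetone) was applied to inner and outer surfaces of the right ear. Killed by cervical dislocation after 4 h. Edema taken as the weight of a 5 mm punch biopsy of the right ear over the left. Ear homogenates were Western blotted for iNOS, COX-2 and IL-1β.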
On the technique in general: Immunoblotting shows a protein as a band on a membrane.

In data set [2] the test system is RAW264.7. Put plainly: Antiinflammatory activity in mouse RAW264.7 cells assessed as inhibition of LPS-induced COX2 protein expression after 16 hrs by Western blotting analysis.
The test system of the next data set is Rattus norvegicus. The data set can be described thus: Antiinflammatory activity in rat paw edema model assessed as inhibition of carrageenan-induced iNOS protein expression in paw tissue at 20 mg/kg, po administered 30 mins prior to carrageenan challenge measured after 6 hrs by Western blotting analysis relative to vehicle-treated control. The data set is classed as functional, organism-based. Set-up: dose 20 mg/kg. A digest of the protocol: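 SD rats received compound orally in 0.5% CMC-Na 30 min before subplantar injection of 0.1 mL 1% carrageenan in saline. Paws were removed at 6 h, homogenized, and iNOS, COX-2 and IL-1β were assessed by Western blot. Triplicate, representative of three experiments.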

Data set [3] concerns the target Transcription factor p65 (Mus musculus) (UniProt Q04207). The data set can be described thus: Inhibition of LPS-induced NF-kappaB p65 binding to DNA in mouse RAW264.7 cells at 10 to 40 uM after 1.5 hrs by spectrophotometry in presence of mutant oligonucleotide. The data set is classed as cell-based.
Data set [4] concerns RAW264.7. The data set can be described thus: Antiinflammatory activity in mouse RAW264.7 cells assessed as inhibition LPS-induced TNF-alpha protein expression after 4 hrs by Western blotting analysis. The data set is classed as functional, cell-based. A digest of the protocol:
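RAW 264.7 cells stimulated with LPS (1 μg/mL) with or without compound for 4 h. Lysates were resolved by 6−15% SDS-PAGE and blotted to PVDF. Blocked in 5% milk/PBST, primary antibody overnight at 4 °C, secondary antibody 2 h, detected by ECL. Triplicate, representative of three experiments.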

The nature of data set [5]: Cytotoxicity against mouse RAW264.7 cells assessed as cell survival at 20 uM after 4 hrs by MTT assay relative to control. Particulars: read-out: Survival. The data set is classed as cell-based. The gist of the method:
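RAW 264.7 cells plated at 3 × 10^5 cells/mL in phenol red-free 10% FBS–DMEM, incubated 24 h, then treated with compound plus 1 μg/mL LPS for 20 h. After the Griess step, MTT was added (final 500 μg/mL) for 4 h at 37 °C. Formazan dissolved in DMSO, A570 read; survival taken relative to control; triplicate.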

Data set [6] concerns RAW264.7. Put plainly: Antiinflammatory activity in mouse RAW264.7 cells assessed as inhibition LPS-induced TNF-alpha protein expression at 20 uM after 4 hrs by Western blotting analysis relative to control. The data set is classed as functional.
Data set [7] deals with Transcription factor p65 (Mus musculus) (UniProt Q04207). The data set can be described thus: Inhibition of LPS-induced NFkappaB P65 protein nuclear translocation in mouse RAW264.7 cells at 10 uM after 30 mins by Western blotting analysis relative to control. It is filed as cell-based. A digest of the protocol: (§2)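 Macrophages were exposed to compound for 30 min before LPS stimulation, with proteins extracted 30 min later. Nuclear extracts were prepared in Tris/KCl/NP-40 lysis buffer, then 420 mM NaCl buffer, and the cytosolic fraction was kept for IκB-α. Western blot on PVDF with ECL detection. Tests in triplicate; representative of three separate experiments.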

Data set [8] has as its system Mus musculus. The data set can be described thus: Antiinflammatory activity in ICR mouse ear edema model assessed as inhibition of TPA-induced IL-1beta protein expression in ear tissue at 10 to 20 mg/kg, po administered 30 mins prior to TPA challenge measured after 4 hrs by Western blotting analysis relative to vehicle-treated control. It is filed as functional, organism-based. A digest of the protocol: as §1

Data set [9] relates to Mus musculus. The data set can be described thus: Antiinflammatory activity in ICR mouse ear edema model assessed as inhibition of TPA-induced ear edema at 10 mg/kg, po administered 30 mins prior to TPA challenge measured after 4 hrs relative to vehicle-treated control. The data set is classed as functional. The gist of the method:
as §1

Data set [10] has as its system RAW264.7. The data set can be described thus: Antiinflammatory activity in mouse RAW264.7 cells assessed as inhibition LPS-induced TNF-alpha mRNA expression at 10 uM after 4 hrs by RT-PCR analysis relative to control. The data set is classed as functional. The gist of the method:
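RAW 264.7 cells stimulated with LPS (1 μg/mL) with or without compound for 4 h. Total RNA was isolated and cytokine mRNA was analysed by RT-PCR: 94 °C 4 min, then 25−30 cycles of 94/55/72 °C for 30 s each, then 72 °C 5 min. Products were run on 2% agarose and stained with SYBR-Safe. Triplicate, representative of three experiments.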

Data set [11] deals with RAW264.7. Put plainly: Inhibition of LPS-induced NFkappaB transcriptional activity in mouse RAW264.7 cells assessed as reduction of phosphorylated IkappaB-alpha level at 10 uM after 30 mins by Western blotting analysis relative to control. The data set is classed as cell-based. A digest of the protocol:
as §2

Data set [12] has as its system RAW264.7. The data set can be described thus: Antiinflammatory activity in mouse RAW264.7 cells assessed as inhibition of LPS-induced iNOS mRNA expression at 20 uM after 5 hrs by RT-PCR analysis relative to control. It is filed as functional. The gist of the method: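 RAW 264.7 cells exposed to 1 μg/mL LPS with or without compound for 5 h. Total RNA was analysed by RT-PCR: 25−30 cycles with annealing at 55 °C. Products were separated on 2% agarose gel with SYBR-Safe staining. Experiments in triplicate.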

The test system of data set [13] is RAW264.7. The data set can be described thus: Antiinflammatory activity in mouse RAW264.7 cells assessed as inhibition LPS-induced TNF-alpha protein expression at 10 uM after 4 hrs by Western blotting analysis relative to control. It is filed as functional.
Data set [14] has as its system RAW264.7. Put plainly: Inhibition of LPS-induced NFkappaB transcriptional activity in mouse RAW264.7 cells assessed as […] at 10 uM after 30 mins by Western blotting analysis relative to control. It is filed as cell-based. The gist of the method:
as §2

SMILES strings stand for the structures. The source made the active and inactive calls. The calls are words filed in the database; no cut-off is given here. Bounds are passed on as bounds.

Sequence of Transcription factor p65 (Mus musculus) (Q04207 whole entry): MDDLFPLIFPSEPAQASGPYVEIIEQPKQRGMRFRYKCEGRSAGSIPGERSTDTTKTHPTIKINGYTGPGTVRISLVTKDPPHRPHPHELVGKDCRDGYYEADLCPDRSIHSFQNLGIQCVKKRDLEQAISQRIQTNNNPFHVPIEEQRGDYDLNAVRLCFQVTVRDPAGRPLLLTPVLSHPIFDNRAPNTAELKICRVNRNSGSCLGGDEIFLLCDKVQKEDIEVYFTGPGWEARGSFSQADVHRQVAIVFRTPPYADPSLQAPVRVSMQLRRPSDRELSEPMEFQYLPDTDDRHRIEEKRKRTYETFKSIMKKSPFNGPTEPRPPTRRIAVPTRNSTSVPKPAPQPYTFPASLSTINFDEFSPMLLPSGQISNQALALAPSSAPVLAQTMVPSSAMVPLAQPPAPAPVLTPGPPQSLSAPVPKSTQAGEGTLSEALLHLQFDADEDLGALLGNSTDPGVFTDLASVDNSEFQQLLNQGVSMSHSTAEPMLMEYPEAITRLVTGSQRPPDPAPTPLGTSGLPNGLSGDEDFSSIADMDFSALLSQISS

As for `C=C1C(=O)O[C@@H]2[C@@H]3[C@@]4(C=C[C@@]3(C)[C@]3(C4)C(=O)O[C@@H]4[C@H]5C(C)=CC[C@H]5[C@](C)(O)C[C@H](OC(C)=O)[C@H]43)[C@](C)(O)CC[C@@H]12`, the inhibition entry (in the data set on Mus musculus [1]; with Rattus norvegicus; in data set [3]; in data set [7]; in the data set with Mus musculus [8]; in the data set on RAW264.7 [10]) was “Active” in each case. The inhibition entry in the data set on RAW264.7 [11] is “Active”. In addition, the inhibition result in the data set on RAW264.7 [2] and in the data set on RAW264.7 [4] was “Dose-dependent effect” each time. For the same molecule, in [5], the viability at 4 h, 20 µM is more than 80%. Besides, the “fold change (FC)” value was 0.76 with RAW264.7 [6]; 0.66 with RAW264.7 [10]; 0.67 in the data set with RAW264.7 [12]; 0.9 in the data set with RAW264.7 [13]; 1.91 with RAW264.7 [14]. For the same molecule, the inhibition in vivo (usually how much of the control response was suppressed) at 10 mg/kg in the data set on Mus musculus [9] came out at 43%.
